Test results as given in ChEMBL document CHEMBL3259642, “Design and synthesis of novel 2-phenyl-5-(1,3-diphenyl-1H-pyrazol-4-yl)-1,3,4-oxadiazoles as selective COX-2 inhibitors with potent anti-inflammatory activity” (Eur J Med Chem, 2014).

Experiments:
[1] = target: T1, Prostaglandin G/H synthase 1 (Ovis aries, UniProt P05979); experiment: Inhibition of ovine COX1 after 2 mins by EIA
T1 sequence (P05979 whole entry): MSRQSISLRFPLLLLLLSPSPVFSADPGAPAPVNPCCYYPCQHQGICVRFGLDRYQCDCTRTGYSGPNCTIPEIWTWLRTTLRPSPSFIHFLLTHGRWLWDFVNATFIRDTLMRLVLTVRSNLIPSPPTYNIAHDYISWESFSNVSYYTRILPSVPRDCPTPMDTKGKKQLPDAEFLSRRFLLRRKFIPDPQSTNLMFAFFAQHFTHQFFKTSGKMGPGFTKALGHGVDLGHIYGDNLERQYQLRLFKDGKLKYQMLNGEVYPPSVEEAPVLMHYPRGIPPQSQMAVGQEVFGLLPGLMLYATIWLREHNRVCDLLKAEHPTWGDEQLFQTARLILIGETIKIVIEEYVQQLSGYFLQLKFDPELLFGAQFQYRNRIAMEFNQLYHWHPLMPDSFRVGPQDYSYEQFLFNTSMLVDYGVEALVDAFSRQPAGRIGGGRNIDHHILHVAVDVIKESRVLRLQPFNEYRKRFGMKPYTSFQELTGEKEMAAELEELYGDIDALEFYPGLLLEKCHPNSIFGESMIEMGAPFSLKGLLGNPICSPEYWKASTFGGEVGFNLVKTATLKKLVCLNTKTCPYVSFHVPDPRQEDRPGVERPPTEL

[2] = Selectivity index, ratio of IC50 for ovine COX1 to IC50 for human recombinant COX2
Method in brief: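 Fluorescent screening kit with ovine COX-1 or human recombinant COX-2, heme and ADHP substrate in 0.1 M Tris-HCl pH 8.0 with 5 mM EDTA and 2 mM phenol. Compounds in DMSO tested at 0.01-100, 5 min at 37 °C. Arachidonic acid added; reaction stopped with HCl after 2 min. Resorufin read at ex 535/em 590 nm. IC50 from triplicate concentration-inhibition curves; SI = COX-1 IC50/COX-2 IC50.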

[3] = target: T2, Prostaglandin G/H synthase 2 (Homo sapiens, UniProt P35354); experiment: Inhibition of human recombinant COX2 after 2 mins by EIA
T2 sequence (P35354 whole entry): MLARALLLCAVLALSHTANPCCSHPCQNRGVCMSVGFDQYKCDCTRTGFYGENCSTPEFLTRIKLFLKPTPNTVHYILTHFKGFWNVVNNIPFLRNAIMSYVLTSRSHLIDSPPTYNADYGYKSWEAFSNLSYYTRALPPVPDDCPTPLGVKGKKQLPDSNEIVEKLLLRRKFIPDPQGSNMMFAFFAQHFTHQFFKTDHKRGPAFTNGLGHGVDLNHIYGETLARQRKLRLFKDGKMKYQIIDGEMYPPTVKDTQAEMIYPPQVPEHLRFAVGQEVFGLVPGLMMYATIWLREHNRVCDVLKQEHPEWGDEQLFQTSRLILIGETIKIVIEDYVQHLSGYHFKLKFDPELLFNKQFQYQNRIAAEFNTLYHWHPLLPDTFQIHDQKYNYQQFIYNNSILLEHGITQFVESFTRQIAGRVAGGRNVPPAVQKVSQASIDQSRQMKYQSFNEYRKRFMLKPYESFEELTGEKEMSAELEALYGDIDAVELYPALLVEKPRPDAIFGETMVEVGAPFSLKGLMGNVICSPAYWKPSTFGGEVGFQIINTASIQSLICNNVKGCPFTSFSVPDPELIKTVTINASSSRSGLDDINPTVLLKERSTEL

Rattus norvegicus [4] = experiment: Antiinflammatory activity in po dosed albino rat assessed as inhibition of carrageenan-induced paw edema administered 1 hr prior challenge measured 2 hrs post challenge; format: functional
Method in brief: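 Male Charles Foster albino rats, 150-200 g, n = 6 per group. Compounds suspended in 0.5% methyl cellulose, given orally at 50, 100 and 200 mg/kg; reference drugs at 25, 50 and 100 mg/kg. 1 h later, 0.2 mL of 1% carrageenan in 0.9% NaCl injected into the right hind paw.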

Mus musculus [5] = experiment: Analgesic activity in mouse assessed as inhibition of acetic acid-induced writhing at 100 mg/kg, po administered 60 mins prior challenge measured for 5 to 10 mins post acetic acid challenge relative to control; format: functional
Method in brief: (§1)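 Groups of 6 mice given saline, test compound (200 mg/kg) or aspirin (100 mg/kg) orally. 60 min later, 0.6% acetic acid injected i.p. Writhes per mouse counted between 5 and 10 min after injection. Percent inhibition of writhes calculated against the saline control group.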

Rattus norvegicus [6] = experiment: Ulcerogenic activity in po dosed albino rat at 200 mg/kg, po administered intragastrically measured after 3 hrs; format: toxicity, organism-based; parameters: dose 200 mg/kg, route oral; conditions: in vivo
Method in brief: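 Rats of 180-200 g, 6 per group, fasted 24 h, dosed intragastrically at 200 mg/kg. Killed 3 h later; stomachs opened along the lesser curvature. Each hemorrhagic lesion measured along its maximum length and ranked. Lesion lengths summed to give the ulcer index, reported as mean ± SEM.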

Mus musculus [7] = experiment: Analgesic activity in mouse assessed as inhibition of acetic acid-induced writhing at 200 mg/kg, po administered 60 mins prior challenge measured for 5 to 10 mins post acetic acid challenge relative to control; format: functional; method in brief: as §1

c1ccc(-c2nn(-c3ccccc3)cc2-c2nnc(-c3ccncc3)o2)cc1
IC50 [1]: > 100 µM
Ratio IC50 [2]: > 9
IC50 [3]: 11.1 µM

Fc1ccc(-c2nn(-c3ccccc3)cc2-c2nnc(-c3ccccc3)o2)cc1
IC50 [1]: > 100 µM
Ratio IC50 [2]: > 15.4
ED50 (Rattus norvegicus [4]): 175 mg/kg
IC50 [3]: 6.5 µM

c1ccc(-c2nnc(-c3cn(-c4ccccc4)nc3-c3ccccc3)o2)cc1
IC50 [1]: > 100 µM
Ratio IC50 [2]: > 67
ED50 (Rattus norvegicus [4]): 125 mg/kg
IC50 [3]: 1.5 µM

COc1ccc(-c2nn(-c3ccccc3)cc2-c2nnc(-c3ccncc3)o2)cc1
IC50 [1]: > 100 µM
Ratio IC50 [2]: > 2.4
IC50 [3]: 42 µM

Cc1ccc(-c2cc(C(F)(F)F)nn2-c2ccc(S(N)(=O)=O)cc2)cc1 [CELECOXIB]
ED50 (Rattus norvegicus [4]): 81.7 mg/kg

Clc1ccc(-c2nnc(-c3cn(-c4ccccc4)nc3-c3ccccc3)o2)cc1
IC50 [1]: > 100 µM
Ratio IC50 [2]: > 2.6
IC50 [3]: 38 µM

Fc1ccc(-c2nn(-c3ccccc3)cc2-c2nnc(-c3ccncc3)o2)cc1
IC50 [1]: > 100 µM
Ratio IC50 [2]: > 43
ED50 (Rattus norvegicus [4]): 123 mg/kg
IC50 [3]: 2.3 µM

O=[N+]([O-])c1ccc(-c2nn(-c3ccccc3)cc2-c2nnc(-c3ccncc3)o2)cc1
IC50 [1]: > 100 µM
Ratio IC50 [2]: > 200
ED50 (Rattus norvegicus [4]): 72.6 mg/kg
IC50 [3]: 0.5 µM

Clc1ccc(-c2nn(-c3ccccc3)cc2-c2nnc(-c3ccncc3)o2)cc1
IC50 [1]: > 100 µM
Ratio IC50 [2]: > 23
ED50 (Rattus norvegicus [4]): 167 mg/kg
IC50 [3]: 4.4 µM

O=C(O)Cc1ccccc1Nc1c(Cl)cccc1Cl [DICLOFENAC]
ED50 (Rattus norvegicus [4]): 110 mg/kg

Clc1ccc(-c2nn(-c3ccccc3)cc2-c2nnc(-c3ccccc3)o2)cc1
IC50 [1]: > 100 µM
Ratio IC50 [2]: > 21
ED50 (Rattus norvegicus [4]): 171 mg/kg
IC50 [3]: 4.7 µM

O=[N+]([O-])c1ccc(-c2nn(-c3ccccc3)cc2-c2nnc(-c3ccc(Cl)cc3)o2)cc1
IC50 [1]: > 100 µM
Ratio IC50 [2]: > 83.3
ED50 (Rattus norvegicus [4]): 167 mg/kg
IC50 [3]: 1.2 µM

CC(=O)Oc1ccccc1C(=O)O [ASPIRIN]
inhibition in vivo at 100 mg/kg (Mus musculus [5]): 72.2%
Activity (Rattus norvegicus [6]): Toxic

Cc1ccc(-c2nn(-c3ccccc3)cc2-c2nnc(-c3ccncc3)o2)cc1
IC50 [1]: > 100 µM
Ratio IC50 [2]: > 1.9
IC50 [3]: 53 µM

Clc1ccc(-c2nnc(-c3cn(-c4ccccc4)nc3-c3ccc(Cl)cc3)o2)cc1
IC50 [1]: > 100 µM
Ratio IC50 [2]: > 11.5
ED50 (Rattus norvegicus [4]): 199 mg/kg
IC50 [3]: 8.7 µM

Brc1ccc(-c2nn(-c3ccccc3)cc2-c2nnc(-c3ccccc3)o2)cc1
IC50 [1]: > 100 µM
Ratio IC50 [2]: > 1
IC50 [3]: > 100 µM

Fc1ccc(-c2nn(-c3ccccc3)cc2-c2nnc(-c3ccc(Cl)cc3)o2)cc1
IC50 [1]: > 100 µM
Ratio IC50 [2]: > 18.2
ED50 (Rattus norvegicus [4]): 182 mg/kg
IC50 [3]: 5.5 µM

O=[N+]([O-])c1ccc(-c2nn(-c3ccccc3)cc2-c2nnc(-c3ccccc3)o2)cc1
IC50 [1]: > 100 µM
Ratio IC50 [2]: > 222
ED50 (Rattus norvegicus [4]): 74.3 mg/kg
Activity (Rattus norvegicus [6]): Non-toxic
IC50 [3]: 0.31 µM
inhibition in vivo at 200 mg/kg (Mus musculus [7]): 67.3%

COc1ccc(-c2nn(-c3ccccc3)cc2-c2nnc(-c3ccc(Cl)cc3)o2)cc1
IC50 [1]: > 100 µM
Ratio IC50 [2]: > 1.5
IC50 [3]: 67 µM

COc1ccc(-c2nn(-c3ccccc3)cc2-c2nnc(-c3ccccc3)o2)cc1
IC50 [1]: > 100 µM
Ratio IC50 [2]: > 1
IC50 [3]: > 100 µM

Brc1ccc(-c2nn(-c3ccccc3)cc2-c2nnc(-c3ccncc3)o2)cc1
IC50 [1]: > 100 µM
Ratio IC50 [2]: > 2.6
IC50 [3]: 39 µM

Cc1ccc(-c2nn(-c3ccccc3)cc2-c2nnc(-c3ccc(Cl)cc3)o2)cc1
IC50 [1]: > 100 µM
Ratio IC50 [2]: > 1.7
IC50 [3]: 58 µM

Clc1ccc(-c2nnc(-c3cn(-c4ccccc4)nc3-c3ccc(Br)cc3)o2)cc1
IC50 [1]: > 100 µM
Ratio IC50 [2]: > 2
IC50 [3]: 50 µM

Cc1ccc(-c2nn(-c3ccccc3)cc2-c2nnc(-c3ccccc3)o2)cc1
IC50 [1]: > 100 µM
Ratio IC50 [2]: > 4
IC50 [3]: 25 µM
